# Autophagy mod = alters autophagy in cells. MEF GFP-LC3 puncta imaging; test concentration mostly 10 µM. calls only at 10 µM (by protocol). 190,000 compounds, 0.98% hits;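 active = percentage of spot-positive cells more than 3 SD above its plate mean, without a fluorescence outlier flag or 80% toxicity; inconclusive = no clear call, values can overlap the other calls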;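 note: spot-positive cell cutoff set from DMSO-treated cells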
# Rad51 HR inh = Rad51 (human) homologous recombination inhibition. Q06609. hRad51 DNA strand exchange, fluorescence dequenching. inhibition, % at 10 µM. 200,000 compounds, 0.085% hits. AID 1385;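 active = inhibition above 40% at the single screening dose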;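 note: 0% = DMSO control wells and 100% = blanks with heterologous ssDNA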
#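 Assay system: Human Rad51 nucleoprotein filaments preassembled on unlabelled ssDNA | Reagent: Donor/quencher-labelled 47-bp dsDNA substrate | Doses: One concentration, 10 µM final | Times: 37 °C 15-min filament assembly, 30-min compound preincubation, 15-min exchange | Technique: Fluorescein emission 520 nm, excitation 485 nm | Benchmarks: Plate control and blank wells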
# WT yeast gro inh = growth inhibition of WT yeast, mitochondrial fusion screen. 190,000 compounds, 2.1% hits. mitochondrial fusion phenotypic screen, WT strain. inhibition, % at 10 µM; in the data active = inhibition above about 58%; tested in S. cerevisiae
# Insulin prom up = MIN6 insulin promoter up-regulation | AID 1625 | MIN6 insulin promoter-GFP reporter, high-content imaging; hits give high values | z-score at 5 µM | 190,000 compounds, 0.3% hits;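 active = z-score above 3 at 5 µM with at least 500 cells counted in the well; inconclusive = wells under 500 cells, flagged as cytotoxic or low count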
# Cl transport mod = KCC2 (human) Cl- transport modulation. Q9H2X9. KCC2 cells, thallium flux FluoZin-2 fluorescence. B-score of Tl+ flux slope (higher = more flux/activation; lower = inhibition) at 10 µM. 190,000 compounds, 2.2% hits;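 active = thallium flux slope and its plate-corrected score both differing from the plate sample mean at a set confidence after two filtering rounds, in either direction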;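 note: slope of fluorescence scaled to starting intensity during 10 to 20 s after thallium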
# Target sequence (Q9H2X9 whole entry, looked up): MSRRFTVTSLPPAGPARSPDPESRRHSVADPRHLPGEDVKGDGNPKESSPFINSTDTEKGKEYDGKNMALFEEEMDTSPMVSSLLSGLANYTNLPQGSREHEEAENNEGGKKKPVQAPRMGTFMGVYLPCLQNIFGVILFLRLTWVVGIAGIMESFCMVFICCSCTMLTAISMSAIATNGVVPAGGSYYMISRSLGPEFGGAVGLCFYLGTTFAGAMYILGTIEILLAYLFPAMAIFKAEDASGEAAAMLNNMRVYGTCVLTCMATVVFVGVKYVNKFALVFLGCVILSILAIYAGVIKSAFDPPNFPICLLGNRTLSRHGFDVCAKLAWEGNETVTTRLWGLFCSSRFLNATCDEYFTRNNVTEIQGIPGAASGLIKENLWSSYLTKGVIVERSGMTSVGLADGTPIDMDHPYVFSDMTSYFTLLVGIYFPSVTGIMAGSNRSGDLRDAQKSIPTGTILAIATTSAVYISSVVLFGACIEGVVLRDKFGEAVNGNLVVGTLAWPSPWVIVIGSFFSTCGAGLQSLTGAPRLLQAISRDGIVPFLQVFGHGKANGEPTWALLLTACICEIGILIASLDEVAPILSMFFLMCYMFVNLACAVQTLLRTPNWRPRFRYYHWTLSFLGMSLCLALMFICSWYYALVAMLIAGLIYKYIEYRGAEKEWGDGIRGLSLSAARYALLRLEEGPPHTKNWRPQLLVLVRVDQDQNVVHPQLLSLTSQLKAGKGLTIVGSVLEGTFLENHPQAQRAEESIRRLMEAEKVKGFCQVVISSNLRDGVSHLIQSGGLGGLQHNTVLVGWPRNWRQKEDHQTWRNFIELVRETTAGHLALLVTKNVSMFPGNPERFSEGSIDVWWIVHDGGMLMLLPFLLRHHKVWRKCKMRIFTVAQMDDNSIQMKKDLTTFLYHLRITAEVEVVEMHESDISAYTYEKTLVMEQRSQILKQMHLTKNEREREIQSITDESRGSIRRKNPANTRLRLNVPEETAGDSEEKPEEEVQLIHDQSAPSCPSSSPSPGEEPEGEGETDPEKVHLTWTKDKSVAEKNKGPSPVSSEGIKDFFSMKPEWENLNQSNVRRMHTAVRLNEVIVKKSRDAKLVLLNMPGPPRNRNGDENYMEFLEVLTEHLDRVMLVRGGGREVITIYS
# SKKanGAS inh = blocks kanamycin growth of S. pyogenes SKKanGAS strain. BacTiter-Glo, 6 h. inhibition, % at 7.5 µM. 300,000 compounds, 1.3% hits;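 active = mean replicate score, as percent of positive control median, at least 50; inconclusive = mean below 50 but one replicate at or above 50; inactive = mean and every replicate below 50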;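 note: strain carries kanamycin resistance gene driven by streptokinase promoter and grows in 40 µg/ml kanamycin; loss of luminescence reflects streptokinase promoter inhibition or plain growth inhibition; 0% = median of DMSO wells and 100% = positive control at its reference dose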
# Numbers without * were called inactive; i = inactive; u = inconclusive; x = no result shown; + = active, no number. Sampled rows, rich in hits. Any-hit rate of the full collection: about 4.2%.
SMILES,Autophagy mod,Rad51 HR inh,WT yeast gro inh,Insulin prom up,Cl transport mod,SKKanGAS inh
CCc1nnc(NS(=O)(=O)c2ccc(NC(=S)NC(=O)/C=C/c3ccc(C(C)C)cc3)cc2)s1,i,-4,14,0.18,0.41,87*
CCn1c(=O)c(C(=O)NNC(=O)c2ccccc2)c(O)c2ccccc21,x,x,x,x,x,53*
Cn1c(=O)[nH]c(=O)c2c1nc(N1CCC(Cc3ccccc3)CC1)n2Cc1ccccc1,i,0,17,0.68,-0.34,53*
CC(C)CCn1c(=O)c2ccccc2c2ccccc2c1=O,i,15,59*,x,x,4
O=C(NC1CCN(Cc2ccccc2)CC1)c1ccccc1OCc1ccccc1,x,x,x,x,x,7
COc1cc(/C=C(\C#N)c2nc3ccccc3[nH]2)c([N+](=O)[O-])cc1OCc1ccccc1,i,-38,11,-0.35,-4.5*,31
Cn1c(SCC(=O)N/N=C/c2ccc([N+](=O)[O-])s2)nnc1-c1ccccc1,i,x,81,-0.21,-1.1,8
CS(=O)(=O)N(CC(=O)NCc1ccc2c(c1)OCO2)c1cccc(Cl)c1,i,-16,2,-0.32,-0.43,2
CCCCn1c(SC(C)C(N)=O)nc2cc(C(=O)OC)ccc2c1=O (centres undefined),i,-2,-8,-0.07,9.8*,3
Cc1ccc(Cl)cc1N1CCN(Cc2nc3c(c(=O)[nH]c(=O)n3C)n2Cc2ccccc2F)CC1,x,x,x,-0.75,x,79*
CCOc1ccc(C(=O)N/N=C(/C)C2C(=O)c3ccccc3C2=O)cc1,i,5,0,-0.14,-0.85,21
COC(=O)N/N=C/c1ccc([N+](=O)[O-])s1,i,-11,3,-0.62,0.018,-3
COc1ccc(NC(=S)N2CCN(C(c3ccccc3)c3ccccc3)CC2)c(OC)c1,i,-12,69*,-1.8,-0.31,7
CN1C(=O)c2ccc(N3CCCC3)cc2C1=O,i,0,-16,x,0.017,-14
CSc1sc(C(=O)O)c2c1C(=O)CC(C)(C)C2,x,-2,x,x,x,2
N#Cc1c(C(F)(F)F)cc(-c2ccccc2)nc1SCc1nc(N)nc(N2CCOCC2)n1,+,-43,2,x,0.043,15
Cc1ccccc1C(=O)NCCCNC(=O)c1ccccc1C,x,x,x,x,x,-9
O=c1c2ccccc2nc(-c2ccccc2)n1CCN1CCOCC1,i,4,-15,0.24,1.4,-2
Cc1ccc(CNC(=O)c2ccc([N+](=O)[O-])o2)cc1,i,11,30,1.4,0.31,56*
COc1ccc(-n2cc(-c3ccccc3)[nH]c2=S)cc1,i,1,-6,0.39,18*,-14
CSc1ccccc1OCc1cc(C(=O)N[C@H]2CCCCNC2=O)no1,x,x,x,x,x,14
COC(=O)c1sc(-c2ccc(Cl)cc2)cc1NC(=O)c1ccccc1C(=O)O,x,23,x,-0.28,-1.8,2
COc1cc2c(cc1OC)-c1nncn1C(C)(C)C2,i,1,-2,3.8*,x,-4
COc1ccc(CN(CCN)C2CC(C)N(C)CC2C)cc1 (centres undefined),x,x,x,x,x,10
COc1cc(CN2CCN(c3ccc(C)cc3)CC2)cc([N+](=O)[O-])c1O,i,117*,4,1.3,0.62,0
SMILES,Autophagy mod,Rad51 HR inh,WT yeast gro inh,Insulin prom up,Cl transport mod,SKKanGAS inh
N#Cc1cnn(-c2ccccc2)c1NC(=O)CN1CCN(c2ccccc2)CC1,x,12,x,0.71,0.26,13
N#CC1=C(N)Oc2cc(N)ccc2C1c1cccnc1 (centres undefined),i,x,-3,0.47,0.27,-3
CN(CCCC(=O)NCc1ccco1)S(=O)(=O)c1ccccc1,i,5,60*,-0.39,2,2
COc1ccc(Cc2[nH]n3c(=O)cc(C(C)C)nc3c2-c2ccccc2)cc1,i,14,7,-0.24,1.7,91*
NNC(=O)/C(=N/Nc1ccccc1)S(=O)(=O)c1ccc(Cl)cc1,i,x,69*,0.55,-4.2e-05,74*
CCC1Oc2ccc(C)cc2N(CC(=O)N(Cc2cccnc2)Cc2cccc(F)c2)C1=O (centres undefined),i,-12,-11,x,-0.76,4
COc1cc([N+](=O)[O-])ccc1NC(=S)NNC(=O)CCC(=O)Nc1ccccc1Cl,x,x,x,x,x,5
O=C(Cn1ncc2c([nH]c3ccccc32)c1=O)N1CCN(c2ccccn2)CC1,x,x,x,x,x,1
O=C(Nc1ccc(S(=O)(=O)N2CCN(Cc3ccccc3)CC2)cc1)c1cnccn1,i,9,60*,x,0.18,-9
CC(C)(C)c1ccc(OCCNCc2ccccc2)cc1,x,x,x,x,x,-4
Cc1ccc(Nc2nc(N)nc(CN3CCN(Cc4ccc5c(c4)OCO5)CC3)n2)cc1Cl,+,-4,29,-2.1,x,11
O=C(Nc1ccc(NC(=S)NC(=O)C(c2ccccc2)c2ccccc2)cc1)c1ccccc1,i,2,x,x,-0.24,16
CCN(C)c1ccc(/C=N\n2nnnc2N)cc1,+,0,34,0.02,-0.93,4
CC1(C)CC(=O)N(c2cc(Cl)cc(Cl)c2)C(=O)C1,x,x,x,x,x,5
C=CCc1cccc(/C=N/NC(=O)C(C)Nc2cccc(C)c2)c1O (centres undefined),i,22,-13,-0.6,0.63,60*
CC(=O)c1c(C)[nH]c(C(=O)Nc2nc(-c3ccc(-c4ccccc4)cc3)cs2)c1C,i,-3,12,-0.21,1.4,52*
C/C(=N\NC(=S)Nc1cccc(C)c1)c1ccccc1,i,-6,-3,0.36,7.4*,22
Cc1ccc(S(=O)(=O)N2CCN(C(=O)CN3C(=O)NC4(CCCC4)C3=O)CC2)c(C)c1,x,x,x,x,x,9
Fc1ccc(-n2c(-c3ccco3)n[nH]c2=S)cc1,x,x,x,x,x,6
CCCn1c(NC(=O)c2ccc(Cl)c(S(=O)(=O)N3CCCC3)c2)nc2ccccc21,i,5,29,u,-0.2,92*
CC(/C=N/NC(=O)c1ccncc1)=C\c1ccc(C(C)C)cc1,i,-8,7,3.2*,0.14,0
COCC(=O)Nc1nnc(-c2ccc(C(C)(C)C)cc2)s1,i,5,70*,0.11,1.1,16
O=C1C(Cc2ccccc2)Nc2ncnc(N3CCN(c4ccccc4)CC3)c2N1Cc1ccc(Cl)cc1 (centres undefined),x,x,x,x,x,10
CCOC(=O)c1ccc(NC(=O)/C=C/c2cccs2)cc1,+,12,20,0.18,-1.1,-4
